Results taken from the EternaBench riboswitch data.

Tested on: MS2 coat protein
Test: apparent Kd, MS2 coat protein; higher = weaker binding; RNA-MaP array; FMN 200 µM where present
In short: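 Apparent Kd: the median of filtered binding-curve fits from single clusters. Designs were transcribed on Illumina sequencing-chip clusters by stalled E. coli RNA polymerase and titrated with SNAP-549-labelled MS2 coat protein from 0.7 or 1.5 nM, doubling to 3 µM, in 100 mM Tris-HCl pH 7.5, 80 mM KCl, 4 mM MgCl2, BSA, DTT, yeast tRNA and Tween-20. Each series ran without and then with constant ligand, and green signal was normalised to red-channel RNA signal and control-cluster median Fmax.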

[1] = designed as: ON switch for flavin mononucleotide, no ligand
[2] = ligand present: flavin mononucleotide, designed as: ON switch for flavin mononucleotide
[3] = designed as: OFF switch for flavin mononucleotide, no ligand
[4] = ligand present: flavin mononucleotide, designed as: OFF switch for flavin mononucleotide

| Sequence | apparent Kd [1] [nM] | apparent Kd [2] [nM] | apparent Kd [3] [nM] | apparent Kd [4] [nM] |
| --- | --- | --- | --- | --- |
| GGCAUACAUGAGGAUCACCCAUGUUCAACCUAGAUAGGAUAUGGGCCUCUUGUAUUAGGCCCAGAAGGAUCUGUAA | 103 | 29.6 | – | – |
| AGAUGGUAGAUAGGAUAUCAUGUGCUGACAUGAGGAUCACCCAUGUAGGGACGUCAGUCCAAUUAUGAGAAGGAUCUACCAUCU | 61 | 39.3 | – | – |
| UUUUUACAUGAGGAUCACCCAUGUCAGGAUAUGAUUAUAUUUUAUUAUUUUAUUUUUUUCAGAAGGGACUAUUA | – | – | 117 | 56.9 |
| AAGACGUGGGAAGGAUAUCUGGAAUAUCGGUCGAGAGAAGGUCCCUCGACAUGAGGAUCACCCAUGUAACGCGGUCUACCGUGU | 596 | 494 | – | – |
| AAUAACAGAGGAUAUACUAUUUUAUGUGUUUGUUAUUUUGAACAUGAGGAUCACCCAUGUAGAAGGCUGAGUAA | – | – | 28.8 | 28.9 |
| CGUAUGUCAGGAUAUGCGUAUGCCGCUCGGGACGAGCGGCAGCAGAAGGGACAUGAGGAUCACCCAUGUUCGGG | – | – | 75 | 72.7 |
| AUAUCCUAGAUAGGAUAUACUGAGGUUGAAUGGGUAGAAGGAUCGUUAGGGAAGACUACAUGAGGAUCACCCAUGUUGUGUAUU | 218 | 182 | – | – |
| AUAAUUUUAUUUUUCUAUUUCAUCAGAAGGCAUUACAUGAGGAUCACCCAUGUUUUGGAUAGUAAUGAGGAUAUGAUAUGGUUA | – | – | 10.2 | 18.6 |
| UGUCGGAGCAGAGGAUAUUACAUGAGGAUCACCCAUGUAUGAACCAAUAGCUGGAAACAGCAAUGUAAGAAGGCUACUCCGACA | – | – | 5.41 | 31.4 |
| UCUGCCGCCGUGAGGAUAUGCCCAAAUAAAAGCGGGCAGAAGGCACAUGAGGAUCACCCAUGUCCUGCGGUUUU | – | – | 22.1 | 93.6 |
| UUGGACGUCGUAGGAUAUGAAGGAUAUUCCUACAUGAGGAUCACCCAUGUUGACAUGGAAGAAGGACAGAAGGACGAUGUCCAU | 11.3 | 5.16 | – | – |
| CGCUGGUGACAGCAUCCAUCAAAACAUGAGGAUCACCCAUGUAGAAGGCUGUACGGUUACCGUACAGAGGAUAUACAAUGAUGA | – | – | 15.9 | 26.4 |
| UGUGUGUGUGUGAGGAUAUCGGGCCCGAAAGGGCCCGAGAAGGCACAUGAGGAUCACCCAUGUAAGCGCGCGCG | – | – | 321 | 108 |
| GGGAGUGGAGGGAAUAACAUGAGGAUCACCCAUGUAUGGGAGAGAAGGCAGGUCGGAGGGCGAUCUGAGGAUAUUUAGACUCCU | 12.5 | 10.3 | – | – |
| CAGCGAUAGCUGAAUGGUACAUGGGAGGAUAUGGGUUGAUACAUGAGGAUCACCCAUGUUUAAUACUAGAAGGCCCAUGUACCU | 316 | 11 | – | – |
| ACGAAACAUGAGGAUCACCCAUGUGAGGAUAUGUAAAUACUAGACAAAUAACAGAAAAACAGAAGGCACUCAGA | – | – | 24.3 | 22 |
| UUACAUACAAAGGUACAUGAGGAUCACCCAUGUUUGUUGGGAAGAAGGGUAACAAUACUACACAUACAGGAUAUUUCACAAAUA | 48 | 31.3 | – | – |
| CUGUUAUAGGUCCAGAAUUACAACAUGAGGAUCACCCAUGUGCAGGAUAUCGAGUUAAUUUUCAACGAGAAGGGCAUAGUCACG | – | – | 35.9 | 67.6 |
| GCAGCUAAUAUUAUACAUGAGGAUCACCCAUGUUACAUGAGUAAGGAUAUUGAUGAUUAUAUAAACAAGAAGGUACGAAGCUGC | 14.9 | 7.85 | – | – |
| AGGUACGGUCGAUCAUACCAAGGUAGAAGGCGACUGGGAAUGUGAGACAUGAGGAUCACCCAUGUCGAGGAUAUACCUGAAAGU | – | – | 192 | 27.4 |
| UCAUGAUGGAAGAAGGGAGUCGUGCAUGACAACUCAGGAUAUUUCACAUGAGGAUCACCCAUGUCGAAGUAACAAUGUUGAUCA | – | – | 16.2 | 56.6 |
| AUGCUUUAUGUAGGAUAUUCAAACAAAGAGAAUGGAGAAGGACAUGAGGAUCACCCAUGUAGAAUGAUGUUAGAUAUCAUAUAU | – | – | 16.3 | 14.4 |
| ACAUGAGACUAAGGAUAUGGUGUACCUACAUGUGACAUGAGGAUCACCCAUGUGGUAAGUAUGACUCAGAAGGUAGAGAUAUGU | 414 | 37.2 | – | – |
